Experiments:
[1] = system: Leishmania infantum; experiment: In Vitro evaluation for the percentage of activity towards Leishmania infantum at 3.13 uM Concentration; Toxic upon mouse primary peritoneal macrophages; format: functional, organism-based
How it was run: (§1)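 Starch-stimulated mouse peritoneal macrophages, 30 000/well, infected after 24 h with spleen-derived L. infantum amastigotes (10:1) together with 2-fold drug dilutions (12.5–1.56 µM). Incubated 7 days at 37 °C, 5% CO2. Wright-stained slides scored microscopically as % reduction of total parasite load or of infected macrophages. Uninfected treated cultures judged microscopically for macrophage toxicity.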

[2] = system: Leishmania infantum; experiment: Percentage of activity against Leishmania infantum at 6.25 uM; Toxic upon mouse primary peritoneal macrophages; format: functional, organism-based; how it was run: as §1
[3] = system: Leishmania infantum; experiment: In Vitro evaluation for the percentage of activity towards Leishmania infantum at 1.56 uM Concentration; Toxic upon mouse primary peritoneal macrophages; format: functional, organism-based; how it was run: as §1
[4] = system: Leishmania infantum; experiment: Percentage of activity against Leishmania infantum at 12.5 uM Concentration; Toxic upon mouse primary peritoneal macrophages; format: functional, organism-based; how it was run: as §1
[5] = system: MRC5; experiment: Cytotoxicity on MRC-5 cells at 12.5 uM; format: functional; settings: Homo sapiens
How it was run: (§2)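 MRC-5 human diploid embryonic lung cells seeded at 5 000/well, washed after 24 h, then given 2-fold drug dilutions (25, 12.5, 6.25, 3.13 µM) in RPMI + 5% FCS, final DMSO below 0.5%. Incubated 7 days at 37 °C, 5% CO2. MTT colorimetric read-out, scored as % reduction of absorbance at 540 nm versus untreated controls.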

[6] = system: MRC5; experiment: Cytotoxicity on MRC-5 cells at 25 uM; format: functional; settings: Homo sapiens; how it was run: as §2
[7] = system: MRC5; experiment: Cytotoxicity on MRC-5 cells at 3.13 uM; format: functional; settings: Homo sapiens; how it was run: as §2
[8] = system: MRC5; experiment: Cytotoxicity on MRC-5 cells at 6.25 uM; format: functional; settings: Homo sapiens; how it was run: as §2
[9] = system: Plasmodium falciparum; experiment: In vitro sensitivity for Plasmodium falciparum FcB1R; format: functional, organism-based
How it was run: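 Asynchronous P. falciparum cultures in human erythrocytes (0.5% parasitemia, 1% haematocrit) exposed to serially diluted drug for 24 h at 37 °C. [3H]hypoxanthine (0.5 µCi/well) then added for a further 24 h. Uptake compared with drug-free controls on the same plate. IC50 taken from the concentration–response curve, averaged over independent experiments. DMSO ≤0.1%.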

[10] = system: Trypanosoma cruzi; experiment: Percentage of activity against Trypanosoma cruzi at 1.56 uM; format: functional
How it was run: (§3)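 Mouse peritoneal macrophages, 30 000/well, infected after 24 h with about 100 000 T. cruzi trypomastigotes per well plus 2-fold drug dilutions (12.5–1.56 µM). Incubated 4 days at 37 °C, 5% CO2. Methanol-fixed, Giemsa-stained and scored microscopically as % reduction of total parasite load (free trypomastigotes plus intracellular amastigotes) versus untreated controls.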

[11] = system: Trypanosoma cruzi; experiment: Percentage of activity against Trypanosoma cruzi at 12.5 uM; Toxic upon mouse primary peritoneal macrophages; format: functional, organism-based; how it was run: as §3
[12] = system: Trypanosoma cruzi; experiment: In Vitro evaluation for the percentage of activity towards Trypanosoma cruzi at 3.13 uM Concentration; Toxic upon mouse primary peritoneal macrophages; format: functional, organism-based; how it was run: as §3
[13] = system: Trypanosoma cruzi; experiment: In Vitro evaluation for the percentage of activity towards Trypanosoma cruzi at 6.25 uM Concentration; Toxic upon mouse primary peritoneal macrophages; format: functional, organism-based; how it was run: as §3
[14] = system: Trypanosoma brucei; experiment: Percentage of activity against Trypanosoma brucei at 6.25 uM; format: functional
How it was run: (§4)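 Bloodstream-form T. brucei in HMI-9 medium, 10 000 parasites/well, exposed to 12.5, 6.25, 3.13 and 1.56 µM drug for 4 days. Read-out is % inhibition of parasite multiplication. Macrophage toxicity judged on mouse primary peritoneal macrophages.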

[15] = system: Trypanosoma brucei; experiment: Percentage of activity against Trypanosoma brucei at 1.56 uM; format: functional; how it was run: as §4
[16] = system: Trypanosoma brucei; experiment: Percentage of activity against Trypanosoma brucei at 3.13 uM; format: functional; how it was run: as §4
[17] = system: Trypanosoma cruzi; experiment: Percentage of activity against Trypanosoma cruzi at 3.13 uM; format: functional; how it was run: as §3
[18] = system: Trypanosoma brucei; experiment: Percentage of activity against Trypanosoma brucei at 12.5 uM; format: functional; how it was run: as §4
[19] = system: Leishmania infantum; experiment: Percentage of activity against Leishmania infantum 6.25 uM; format: functional; how it was run: as §1
[20] = system: Leishmania infantum; experiment: Percentage of activity against Leishmania infantum at 1.56 uM; format: functional; how it was run: as §1
[21] = system: Leishmania infantum; experiment: In Vitro evaluation for the percentage of activity towards Leishmania infantum at 12.5 uM Concentration; format: functional; how it was run: as §1
[22] = system: Leishmania infantum; experiment: Percentage of activity against Leishmania infantum at 3.13 uM; format: functional; how it was run: as §1
[23] = system: Trypanosoma cruzi; experiment: Percentage of activity against Trypanosoma cruzi at 12.5 uM; format: functional; how it was run: as §3
[24] = system: Trypanosoma cruzi; experiment: Percentage of activity against Trypanosoma cruzi at 6.25 uM Concentration; format: functional; how it was run: as §3

IC50 [9] [nM] | Compound | Cytotoxicity [1] | Cytotoxicity [2] | Cytotoxicity [3] | Cytotoxicity [4] | cytotoxicity at 12.5 µM [5] [%] | cytotoxicity at 25 µM [6] [%] | cytotoxicity at 3.13 µM [7] [%] | cytotoxicity at 6.25 µM [8] [%] | Parasite load reduction [10] [%] | Cytotoxicity [11] | Cytotoxicity [12] | Cytotoxicity [13] | Inhibition of parasite multiplication [14] [%] | Percent inhibition of parasite multiplication [15] [%] | Parasite growth inhibition [16] [%] | Reduction of T. cruzi parasite load [17] [%] | Inhibition of parasite multiplication [18] [%] | Antileishmanial activity (% reduction of parasite load) [19] [%] | Antileishmanial activity (% reduction of parasite load) [20] [%] | other results
26 | COc1ccc2nc3cc(Cl)ccc3c(NCCCN(CCCNc3c4ccc(Cl)cc4nc4ccc(OC)cc34)C(=O)CCN3CCOCC3)c2c1 | Toxic | Toxic | Toxic | Toxic | 100 | 100 | 80 | 100 | 40 | Toxic | – | Toxic | 100 | 100 | 100 | 60 | 100 | – | – | –
436 | COc1ccc2nc3cc(Cl)ccc3c(NCCCN(CCCNc3c4ccc(Cl)cc4nc4ccc(OC)cc34)C(=O)CCC(=O)N3CCOCC3)c2c1 | – | – | – | – | 20 | 60 | 0 | 0 | 0 | – | – | – | 100 | 100 | 100 | 0 | 100 | 0 | 0 | Percent inhibition of Leishmania infantum [21]: 0%; Percent antileishmanial activity (reduction of parasite load) [22]: 0%; T. cruzi parasite load reduction [23]: 60%; Reduction of T. cruzi parasite load [24]: 0%

Further lines, the compound ahead of its results:

Compound | IC50 [9] [nM] | Cytotoxicity [1] | Cytotoxicity [2] | Cytotoxicity [3] | Cytotoxicity [4] | cytotoxicity at 12.5 µM [5] [%] | cytotoxicity at 25 µM [6] [%] | cytotoxicity at 3.13 µM [7] [%] | cytotoxicity at 6.25 µM [8] [%] | Parasite load reduction [10] [%] | Cytotoxicity [11] | Cytotoxicity [12] | Cytotoxicity [13] | Inhibition of parasite multiplication [14] [%] | Percent inhibition of parasite multiplication [15] [%] | Parasite growth inhibition [16] [%] | Reduction of T. cruzi parasite load [17] [%] | Inhibition of parasite multiplication [18] [%] | Antileishmanial activity (% reduction of parasite load) [19] [%] | Antileishmanial activity (% reduction of parasite load) [20] [%] | other results
COc1ccc2nc3cc(Cl)ccc3c(NCCCN(CCCNc3c4ccc(Cl)cc4nc4ccc(OC)cc34)C(=O)CCN3CCN(C)CC3)c2c1 | 62 | Toxic | Toxic | Toxic | Toxic | 74 | 80 | 40 | 57 | 0 | Toxic | Toxic | Toxic | 100 | 100 | 100 | – | – | – | – | –
COc1ccc2nc3cc(Cl)ccc3c(NCCCN(CCCNc3c4ccc(Cl)cc4nc4ccc(OC)cc34)C(=O)C(COC(C)=O)NC(=O)OC(C)(C)C)c2c1 (stereo not drawn) | 63 | – | – | – | – | 90 | 100 | 20 | 40 | 0 | – | – | – | 100 | 100 | 100 | 0 | 100 | 80 | 0 | Percent inhibition of Leishmania infantum [21]: 90%; Percent antileishmanial activity (reduction of parasite load) [22]: 60%; T. cruzi parasite load reduction [23]: 70%; Reduction of T. cruzi parasite load [24]: 40%
COc1ccc2nc3cc(Cl)ccc3c(NCCCN(CCCNc3c4ccc(Cl)cc4nc4ccc(OC)cc34)C(=O)CCN3CCCCC3)c2c1 | 67 | Toxic | Toxic | Toxic | Toxic | 71 | 78 | 42 | 57 | 40 | Toxic | Toxic | Toxic | 100 | 100 | 100 | – | – | – | – | –
